Data as given in ChEMBL document CHEMBL1145040, “Biaryl analogues of conformationally constrained tricyclic tropanes as potent and selective norepinephrine reuptake inhibitors: synthesis and evaluation of their uptake inhibition at monoamine transporter sites” (J Med Chem, 2003).

How the values were obtained:
[1] = molecular target: Sodium-dependent dopamine transporter (Rattus norvegicus, UniProt P23977); assay: Ability to inhibit [3H]DA reuptake at dopamine transporter from rat brain
Method in brief: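 Rat brain P2 synaptosomes in modified KRH buffer (pH 7.4, nialamide); drug preincubation 30 min at 4 °C, then 15 min at 37 °C. [3H]DA (~5 nM final) uptake for 5 min, ended with cold sodium-free buffer, GF/C filtration and scintillation counting.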

[2] = molecular target: Sodium-dependent serotonin transporter (Rattus norvegicus, UniProt P31652); assay: Ability to inhibit [3H]5-HT reuptake at serotonin transporter from rat brain
Method in brief: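 P2 synaptosomes from rat brain in modified KRH buffer (pH 7.4, nialamide), preincubated with drug 30 min at 4 °C, then 15 min at 37 °C. [3H]5-HT (~5 nM final) added for 5 min; stopped with cold sodium-free buffer, then GF/C filtration and scintillation counting. Nonspecific uptake set with 10 μM fluoxetine.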

[3] = molecular target: Norepinephrine transporter (Rattus norvegicus, UniProt Q9WTR4); assay: Ability to inhibit [3H]NE reuptake at norepinephrine transporter from rat brain
Method in brief: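 Synaptosomes (P2, rat brain) in modified KRH buffer (pH 7.4, nialamide) with drug, 30 min at 4 °C then 15 min at 37 °C. [3H]NE (9 nM final) uptake for 5 min; terminated by cold sodium-free buffer, GF/C filtration and scintillation counting. Specific uptake defined with 3 μM desipramine.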

[4] = molecular target: Monoamine transporters; serotonin & dopamine (Rattus norvegicus) (UniProt P31652+P23977); assay: Uptake ratio at serotonin to dopamine transporters from rat brain
Method in brief: (§1)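 Selectivity ratios calculated from Ki values of the rat brain synaptosomal [3H]DA, [3H]5-HT and [3H]NE uptake inhibition assays.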

[5] = molecular target: Monoamine transporters; Norepinephrine & serotonin (Rattus norvegicus) (UniProt P31652+Q9WTR4); assay: Uptake ratio at norepinephrine to serotonin transporters from rat brain; method in brief: as §1
[6] = molecular target: Monoamine transporters; Norepininephrine & dopamine (Rattus norvegicus) (UniProt P23977+Q9WTR4); assay: Uptake ratio at norepinephrine to dopamine transporters from rat brain; method in brief: as §1

Norepinephrine transporter, sequence (Q9WTR4 whole entry): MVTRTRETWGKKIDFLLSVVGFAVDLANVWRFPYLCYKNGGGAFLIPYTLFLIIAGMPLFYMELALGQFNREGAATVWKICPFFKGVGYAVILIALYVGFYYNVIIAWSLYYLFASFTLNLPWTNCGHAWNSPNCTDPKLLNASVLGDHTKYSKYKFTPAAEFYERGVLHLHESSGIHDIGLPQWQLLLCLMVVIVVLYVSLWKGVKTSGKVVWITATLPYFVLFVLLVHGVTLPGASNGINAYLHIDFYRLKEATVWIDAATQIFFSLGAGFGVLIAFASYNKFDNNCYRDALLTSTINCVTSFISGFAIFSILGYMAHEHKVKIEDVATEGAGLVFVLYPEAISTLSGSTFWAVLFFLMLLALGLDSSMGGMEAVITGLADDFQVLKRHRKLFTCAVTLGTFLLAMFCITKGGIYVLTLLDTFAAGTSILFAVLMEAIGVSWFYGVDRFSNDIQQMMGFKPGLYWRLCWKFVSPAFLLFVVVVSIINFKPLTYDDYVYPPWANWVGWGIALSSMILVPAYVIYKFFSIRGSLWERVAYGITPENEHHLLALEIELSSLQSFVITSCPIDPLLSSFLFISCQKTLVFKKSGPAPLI
Sodium-dependent serotonin transporter, sequence (P31652 whole entry): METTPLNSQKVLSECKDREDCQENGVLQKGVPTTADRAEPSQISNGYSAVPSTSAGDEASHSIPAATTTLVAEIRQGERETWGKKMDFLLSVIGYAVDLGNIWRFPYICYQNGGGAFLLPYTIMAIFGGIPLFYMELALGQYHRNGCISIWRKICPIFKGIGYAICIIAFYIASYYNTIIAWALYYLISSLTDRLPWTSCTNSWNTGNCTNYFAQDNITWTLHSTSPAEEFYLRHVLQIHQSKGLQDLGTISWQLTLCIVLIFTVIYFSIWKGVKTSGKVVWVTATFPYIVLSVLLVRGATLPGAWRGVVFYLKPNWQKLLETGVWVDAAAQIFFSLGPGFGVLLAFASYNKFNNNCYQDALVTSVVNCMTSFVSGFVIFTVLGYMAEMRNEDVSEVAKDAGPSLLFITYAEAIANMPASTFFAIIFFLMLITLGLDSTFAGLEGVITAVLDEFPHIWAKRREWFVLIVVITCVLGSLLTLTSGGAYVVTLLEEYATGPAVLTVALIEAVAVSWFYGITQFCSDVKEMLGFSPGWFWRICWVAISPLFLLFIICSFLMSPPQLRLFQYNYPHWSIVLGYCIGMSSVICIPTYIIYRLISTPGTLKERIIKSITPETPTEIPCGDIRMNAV
Sodium-dependent dopamine transporter, sequence (P23977 whole entry): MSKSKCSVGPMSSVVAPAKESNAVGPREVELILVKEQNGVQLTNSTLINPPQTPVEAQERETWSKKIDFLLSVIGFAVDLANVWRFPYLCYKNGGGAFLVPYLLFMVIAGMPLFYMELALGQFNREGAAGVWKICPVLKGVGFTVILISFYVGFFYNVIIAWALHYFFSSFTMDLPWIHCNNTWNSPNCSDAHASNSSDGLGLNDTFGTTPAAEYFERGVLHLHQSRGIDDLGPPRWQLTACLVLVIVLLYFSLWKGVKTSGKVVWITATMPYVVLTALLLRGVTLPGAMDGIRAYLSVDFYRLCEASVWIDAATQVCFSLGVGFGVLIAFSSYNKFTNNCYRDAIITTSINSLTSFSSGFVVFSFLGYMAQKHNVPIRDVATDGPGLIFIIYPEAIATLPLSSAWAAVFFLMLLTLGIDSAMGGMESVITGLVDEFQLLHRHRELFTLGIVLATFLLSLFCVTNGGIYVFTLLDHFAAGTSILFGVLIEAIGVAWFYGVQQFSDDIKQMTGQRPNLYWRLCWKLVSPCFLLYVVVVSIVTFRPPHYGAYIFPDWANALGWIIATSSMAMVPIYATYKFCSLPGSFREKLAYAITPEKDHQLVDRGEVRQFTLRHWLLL
Monoamine transporters; serotonin & dopamine (Rattus norvegicus), sequence (P23977 whole entry, looked up): as the sequence (P23977 whole entry) above
Monoamine transporters; serotonin & dopamine (Rattus norvegicus), sequence (P31652 whole entry, looked up): as the sequence (P31652 whole entry) above

| Compound | Ki [1] [µM] | Ki [2] [µM] | Ki [3] [µM] | Ratio [4] | Ratio [5] | Ratio [6] |
| --- | --- | --- | --- | --- | --- | --- |
| COC(=O)C1C2CCC3CCC1N(C/C2=C\c1ccc(-c2ccc(C)s2)cc1)C3 (centres undefined) | 0.674 | 0.2 | 0.0225 | 0.3 | 0.11 | – |
| COC(=O)C1C2CCC3CCC1N(C/C2=C\c1ccc(-c2ccc(I)cc2)cc1)C3 (centres undefined) | 0.377 | 0.66 | 0.114 | 1.75 | – | 0.3 |
| COC(=O)C1C2CCC3CCC1N(C/C2=C\c1ccc(-c2cccs2)cc1)C3 (centres undefined) | 0.155 | 0.073 | 0.0198 | 0.47 | 0.27 | 0.13 |
| COC(=O)C1C2CCC3CCC1N(C/C2=C\c1ccc(-c2ccco2)cc1)C3 (centres undefined) | 0.098 | 0.248 | 0.0139 | 2.54 | 0.06 | 0.14 |
| COC(=O)C1C2CCC3CCC1N(C/C2=C\c1ccc(-n2cccc2)cc1)C3 (centres undefined) | 0.568 | 0.149 | 0.0459 | 0.26 | 0.31 | 0.08 |
| COC(=O)[C@@H]1C2CCC3CCC1N(C/C2=C\c1ccc(-c2ccccc2)cc1)C3 (some centres undefined) | 0.477 | 0.614 | 0.012 | 1.29 | 0.02 | 0.02 |
| COC(=O)C1C2CCC3CCC1N(C/C2=C\c1ccc(-c2ccccc2)s1)C3 (centres undefined) | 0.179 | 0.071 | 0.0135 | 0.4 | 0.19 | 0.08 |
| COC(=O)C1C2CCC3CCC1N(C/C2=C\c1ccc(-c2ccsc2)cc1)C3 (centres undefined) | 0.277 | 0.145 | 0.0205 | 0.52 | 0.14 | 0.07 |
| COC(=O)C1C2CCC3CCC1N(C/C2=C\c1ccc(-c2ccc(C#N)cc2)cc1)C3 (centres undefined) | 0.047 | 0.909 | 0.0324 | 19.3 | 0.04 | 0.69 |
| COC(=O)C1C2CCC3CCC1N(C/C2=C\c1ccc(-c2ccc(OC)cc2)s1)C3 (centres undefined) | 0.317 | 0.531 | 0.0103 | 1.43 | 0.02 | 0.03 |
| COC(=O)C1C2CCC3CCC1N(C/C2=C\c1ccc(-c2cc(Cl)cc(Cl)c2)cc1)C3 (centres undefined) | 0.106 | 0.383 | 0.061 | 3.62 | 0.16 | 0.58 |
| COC(=O)C1C2CCC3CCC1N(C/C2=C\c1ccc(-c2ccc(Cl)cc2)cc1)C3 (centres undefined) | 0.417 | 1.26 | 0.739 | 3.03 | 0.59 | 1.77 |
| COC(=O)C1C2CCC3CCC1N(C/C2=C\c1ccc(-c2ccc(Cl)cc2Cl)cc1)C3 (centres undefined) | 1.59 | 0.393 | 0.466 | 0.25 | 1.19 | 0.29 |
| O=C(OCC1C2CCC3CCC1N(C/C2=C\c1ccc(-c2ccc(Cl)c(Cl)c2)c(Cl)c1)C3)c1ccccc1 (centres undefined) | 5.64 | 0.956 | > 10 | 0.17 | – | – |
| COC(=O)C1C2CCC3CCC1N(C/C2=C\c1ccc(-c2ccccc2)c(Cl)c1)C3 (centres undefined) | 4.26 | 0.366 | 0.991 | 0.09 | 2.71 | 0.23 |
| COC(=O)C1C2CCC3CCC1N(C/C2=C\c1ccc(-c2cccc(Cl)c2)cc1)C3 (centres undefined) | 0.089 | 0.213 | 0.0175 | 2.4 | 0.08 | 0.2 |
| COC(=O)C1C2CCC3CCC1N(C/C2=C\c1ccc(-c2ccc(N(C)C)cc2)cc1)C3 (centres undefined) | 1.05 | 1 | 0.0579 | 0.95 | 0.06 | 0.05 |
| CC(=O)OCC1C2CCC3CCC1N(C/C2=C\c1ccc(-c2ccccc2)cc1)C3 (centres undefined) | 0.165 | 0.046 | 0.057 | 0.28 | 1.24 | 0.35 |
| OC[C@@H]1C2CCC3CCC1N(C/C2=C\c1ccc(-c2ccccc2)cc1)C3 (some centres undefined) | 1.3 | 1.54 | 0.183 | 1.19 | 0.12 | 0.14 |
| COC(=O)C1C2CCC3CCC1N(C/C2=C\c1ccc(-c2ccc(Cl)c(Cl)c2)cc1)C3 (centres undefined) | 0.236 | 0.239 | 0.0097 | 1.01 | 0.04 | 0.04 |
| COC(=O)C1C2CCC3CCC1N(C/C2=C\c1ccc(-c2ccc(C)cc2)cc1)C3 (centres undefined) | 0.214 | 1.49 | 0.0227 | 6.97 | 0.02 | 0.11 |
| COC(=O)C1C2CCC3CCC1N(C/C2=C\c1ccc(-c2ccc(OC)cc2)cc1)C3 (centres undefined) | 0.841 | 3.39 | 0.039 | 4.04 | 0 | 0.05 |
| COC(=O)C1C2CCC3CCC1N(C/C2=C\c1ccc(-c2ccc(C(F)(F)F)cc2)cc1)C3 (centres undefined) | 3.13 | 2.21 | 1.15 | 0.71 | 0.52 | 0.37 |
